Laboratory results published in ChEMBL document CHEMBL3352516, “Synthesis and biological evaluation of largazole analogues with modified surface recognition cap groups” (2014).
The source made the active and inactive calls. The rule behind the calls is not given here.

Assays:
[1] = molecular target: T1, Histone deacetylase (Homo sapiens) (UniProt Q13547+O15379+Q9UBN7+Q92769+Q9UQL6+Q8WUI4+Q9BY41+Q96DB2+P56524+Q9UKV0+Q969S8); assay: Inhibition of human HDAC in human HCT116 cells assessed as global histone H3 lysine-9 acetylation levels at 0.01 to 1 uM after 24 hrs by Western blotting method; assay type: cell-based; details: HCT-116
Outline: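 HCT116 cells treated 24 h with 10 nM, 100 nM or 1 μM compound, or DMSO. Western blot probed with anti-acetyl-H3 primary antibody and β-actin as loading control. Detection by dye-conjugated secondary antibodies on an infrared scanner.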

[2] = molecular target: T1, Histone deacetylase (Homo sapiens); details: HCT-116, 1 uM
[3] = molecular target: Histone deacetylase 1 (Homo sapiens) (UniProt Q13547); assay: Inhibition of human HDAC1 (unknown origin) at 1 uM using Fluor de Lys substrate fluorimetric assay
Chain of Histone deacetylase 1 (Homo sapiens) (Q13547 whole entry): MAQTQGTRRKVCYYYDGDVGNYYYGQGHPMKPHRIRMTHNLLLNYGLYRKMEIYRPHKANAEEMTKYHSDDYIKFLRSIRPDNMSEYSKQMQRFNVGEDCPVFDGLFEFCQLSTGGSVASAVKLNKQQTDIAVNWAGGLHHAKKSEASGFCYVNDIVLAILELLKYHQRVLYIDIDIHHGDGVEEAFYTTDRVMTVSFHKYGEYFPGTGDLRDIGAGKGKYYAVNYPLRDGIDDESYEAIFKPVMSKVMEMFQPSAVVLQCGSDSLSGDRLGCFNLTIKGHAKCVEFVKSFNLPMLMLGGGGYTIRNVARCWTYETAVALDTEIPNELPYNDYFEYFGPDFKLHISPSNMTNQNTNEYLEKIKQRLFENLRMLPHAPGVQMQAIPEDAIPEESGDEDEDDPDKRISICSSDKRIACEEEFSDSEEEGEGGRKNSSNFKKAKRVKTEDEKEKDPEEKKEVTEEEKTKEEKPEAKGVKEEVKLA
Outline: (§1)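 Recombinant HDAC1 incubated 1 h with inhibitor (0–1 μM) and class I-specific Fluor de Lys substrate, then developer added and fluorescence read. Compound with substrate and developer but no enzyme served as interference control. Three experiments, each in triplicate.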

HCT-116 [4] = assay: Growth inhibition of human HCT116 cells at 5 uM after 96 hrs by MTS assay; assay type: functional, cell-based
Outline: (§2)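 HCT116 colorectal cells seeded at 3×10⁴ cells/well in quadruplicate, attached overnight, then medium replaced with compound-containing medium; 96 h at 37 °C, 5% CO₂. CellTiter 96 One Solution MTS added, 1.5 h at 37 °C, absorbance at 490 nm. Two experiments, each with 4 replicates, mean with SEM; GI50 taken from growth curves.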

[5] = molecular target: T2, Protein deacetylase HDAC6 (Homo sapiens) (UniProt Q9UBN7); assay: Inhibition of human HDAC6 (unknown origin) at 1 uM using Fluor de Lys substrate fluorimetric assay
T2 sequence (whole entry): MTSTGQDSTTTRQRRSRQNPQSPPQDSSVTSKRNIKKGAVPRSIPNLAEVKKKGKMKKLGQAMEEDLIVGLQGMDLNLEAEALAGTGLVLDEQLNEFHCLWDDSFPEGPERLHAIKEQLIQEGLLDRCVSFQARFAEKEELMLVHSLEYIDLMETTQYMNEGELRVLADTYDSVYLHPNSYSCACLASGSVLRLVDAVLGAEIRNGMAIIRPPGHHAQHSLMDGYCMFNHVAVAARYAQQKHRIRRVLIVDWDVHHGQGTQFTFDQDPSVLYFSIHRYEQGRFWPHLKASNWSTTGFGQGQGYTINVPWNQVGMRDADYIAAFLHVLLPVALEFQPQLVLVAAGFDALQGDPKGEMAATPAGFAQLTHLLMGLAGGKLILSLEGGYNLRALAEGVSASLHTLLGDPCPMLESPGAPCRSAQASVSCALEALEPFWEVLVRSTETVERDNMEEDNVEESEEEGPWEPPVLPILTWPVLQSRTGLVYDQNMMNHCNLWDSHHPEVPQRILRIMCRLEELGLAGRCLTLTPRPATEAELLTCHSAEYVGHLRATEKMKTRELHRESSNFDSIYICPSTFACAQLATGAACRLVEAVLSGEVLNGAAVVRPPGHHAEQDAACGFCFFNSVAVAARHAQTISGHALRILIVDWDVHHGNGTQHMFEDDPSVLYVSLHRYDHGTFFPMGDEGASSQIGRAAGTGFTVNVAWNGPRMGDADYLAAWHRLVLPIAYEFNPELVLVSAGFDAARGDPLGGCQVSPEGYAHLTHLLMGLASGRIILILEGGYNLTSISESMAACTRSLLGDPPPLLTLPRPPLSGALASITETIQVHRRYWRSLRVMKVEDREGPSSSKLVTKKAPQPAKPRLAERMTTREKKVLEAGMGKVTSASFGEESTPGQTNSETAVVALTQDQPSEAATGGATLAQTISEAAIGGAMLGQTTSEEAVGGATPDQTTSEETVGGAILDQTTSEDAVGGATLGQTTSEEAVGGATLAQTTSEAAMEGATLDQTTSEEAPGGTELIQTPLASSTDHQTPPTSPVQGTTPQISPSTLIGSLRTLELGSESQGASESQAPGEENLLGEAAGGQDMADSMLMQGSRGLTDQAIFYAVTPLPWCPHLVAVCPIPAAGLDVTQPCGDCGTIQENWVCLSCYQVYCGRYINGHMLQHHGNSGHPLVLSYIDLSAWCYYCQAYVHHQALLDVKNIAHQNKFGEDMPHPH
Outline: (§3)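 Recombinant HDAC6 incubated 1 h with inhibitor (0–5 μM) and class II-specific Fluor de Lys substrate, then developer added and fluorescence read. Compound with substrate and developer but no enzyme served as interference control. Three experiments, each in triplicate.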

[6] = molecular target: T2, Protein deacetylase HDAC6 (Homo sapiens); assay: Inhibition of human HDAC6 (unknown origin) at 5 uM using Fluor de Lys substrate fluorimetric assay
Outline: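 Recombinant HDAC6 from a fluorimetric kit, with a substrate specific for class II activity. Enzyme, inhibitor (0–5 μM) and Fluor de Lys substrate incubated 1 h, then developer added before the fluorescence read. Compound-only controls without enzyme, with substrate and developer, checked for signal interference. Three independent experiments, each in triplicate.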

[7] = molecular target: Histone deacetylase 1 (Homo sapiens) (UniProt Q13547); assay: Inhibition of human HDAC1 (unknown origin) at 0.1 uM using Fluor de Lys substrate fluorimetric assay; outline: as §1
HCT-116 [8] = assay: Inhibition of cell proliferation of human HCT116 cells at […] after 96 hrs by MTS assay; assay type: functional, cell-based
Outline: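 HCT116 colorectal cells seeded at 3×10⁴ cells/well in quadruplicate, left to attach overnight, then given fresh medium with compound for 96 h at 37 °C, 5% CO₂. MTS reagent added for 1.5 h, absorbance read at 490 nm. Mean of two experiments, each with 4 replicates.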

[9] = molecular target: Histone deacetylase 1 (Homo sapiens) (UniProt Q13547); assay: Inhibition of human HDAC1 (unknown origin) at 0.01 to 1 uM using Fluor de Lys substrate fluorimetric assay
[10] = Growth inhibition of human HCT116 cells after 96 hrs by MTS assay; assay type: functional; details: HCT-116, 96 h; outline: as §2
[11] = molecular target: T2, Protein deacetylase HDAC6 (Homo sapiens); assay: Inhibition of human HDAC6 (unknown origin) at 0.01 to 5 uM using Fluor de Lys substrate fluorimetric assay; outline: as §3

Row | SMILES | inhibition [1] | inhibition [2] | inhibition [3] [%] | growth inhibition (GI) (HCT-116 [4]) | inhibition [5] [%] | inhibition [6] [%] | inhibition [7] | inhibition (HCT-116 [8]) | inhibition [9] | GI50 [10] [nM] | inhibition [11]
1 | CCCCCCCC(=O)SCC/C=C/[C@@H]1CC(=O)NCc2nc(cs2)C2=N[C@](C)(CS2)C(=O)N[C@@H](C(C)C)C(=O)O1 | inactive | Active | < 15 | inactive | – | – | – | – | – | – | –
2 | CCCCCCCC(=O)SCC/C=C/[C@@H]1CC(=O)NCc2nc(cs2)C2=N[C@@](C)(CS2)C(=O)N[C@@H](Cc2cccc3ccccc23)C(=O)O1 | Active | – | > 90 | – | 50 | 50 | 15% | inactive | Active | 56 | –
3 | CCCCCCCC(=O)SCC/C=C/[C@@H]1CC(=O)NCc2nc(cs2)C2=N[C@@](C)(CS2)C(=O)N[C@H](Cc2cccc3ccccc23)C(=O)O1 | inactive | – | < 15 | inactive | – | – | – | – | – | – | inactive
4 | C=CC[C@@H]1NC(=O)[C@]2(C)CSC(=N2)c2csc(n2)CNC(=O)C[C@@H](/C=C/CCSC(=O)CCCCCCC)OC1=O | Active | – | > 90 | – | 50 | 55 | inactive | inactive | Active | 10 | –
5 | CCCCCCCC(=O)SCC/C=C/[C@@H]1CC(=O)NCc2nc(cs2)C2=N[C@@](C)(CS2)C(=O)N[C@@H](C(C)C)C(=O)O1 | Active | – | > 90 | – | – | 75 | 15% | – | Active | – | Active
